# Assay results as given in PMC3579768 (Biochemistry, 2012).
# Bridge positions count the residues as written; N and C are the ends. Ends that are not written are not given here.
# How the values were obtained:
# NMR relaxation = format: physicochemical; settings: 90:10 H2O/D2O
# HD5ox = settings: SPR, pH 7.4, 150 mM NaCl; cited from earlier work
# [1] = Sedimentation velocity analytical ultracentrifugation; format: physicochemical; settings: for sedimentation coefficient (s20,w), DCDT+ analysis: 20 °C
# Outline: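 An-50 Ti rotor, double-sector charcoal-epon cells, interference or absorbance optics. 400 μL peptide sample against buffer reference, prepared just before the run, pH set with 1 N HCl. Buffers: 10 mM sodium phosphate (pH 7, 6, 4, 2; NaCl 50, 150, 500 mM) and 20 mM Tris-HCl or HEPES pH 7, ± 50 mM MgCl2/CaCl2. Fitting used c(s) Lamm and g(s*) from 22–26 scans, with modelled monomer/dimer/tetramer S-values.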
# [2] = Sedimentation equilibrium analytical ultracentrifugation; format: physicochemical
# Outline: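 Absorbance optics at 280 nm, 20 °C, An-50 Ti rotor. Samples were 400 μL of the oxidized peptide in 10 mM sodium phosphate, pH set with 1 N HCl: pH 8 (183, 230, 283 μM), pH 7 (165–288 μM), pH 6 (210, 330 μM), pH 4 (236, 288 μM), pH 2 (189, 238, 293 μM). Buffer viscosity, density and partial specific volume were computed for 20 °C.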
# AUC = biological target: the molecule itself; experiment: AUC
molecule,measurement,setting,value
"Human defensin 5 (ATCYCRTGRCATRESLSGVCEISGRLYRLCCR; disulfide 10-30, 5-20, 3-31; also: 15N or 13C,15N labelled in NMR samples) [HD5ox]",molecular weight estimated from TRACT Tc,"NMR relaxation; 340 μM 13C,15N-HD5ox, pH 4",ca. 6.8 kDa
same,"rotational correlation time Tc, [15N,1H]-TRACT method","NMR relaxation; 340 μM 13C,15N-HD5ox, pH 4 (TFA)",ca. 4.1 ns
same,oligomerization state under the NMR sample conditions,"NMR relaxation; 340 μM, pH 4, unbuffered",dimer
same,HD5ox concentration above which evidence for higher-order oligomers was reported,HD5ox,> 8 µM
same,effect of Mg(II) and Ca(II) on the sedimentation coefficient,"[1]; 50 mM MgCl2 or CaCl2 in 20 mM Tris-HCl or HEPES buffer, pH 7.0",negligible impact
same,minimum frictional ratio (f/f0),"[1]; Equation 2, ssphere/s20,w, all buffers",~ 1.2
same,oligomeric form from comparison of experimental and calculated S-values,"[1]; aqueous buffer at neutral pH, concentrations ≥30 μM",tetrameric
same,"sedimentation coefficient (s20,w), DCDT+ analysis","[1]; pH 2.0, 10 mM sodium phosphate buffer, 194 μM",1.0 S
same,"sedimentation coefficient (s20,w), DCDT+ analysis","[1]; pH 4.0, 10 mM sodium phosphate buffer, 131 μM",1.2 S
same,"sedimentation coefficient (s20,w), DCDT+ analysis","[1]; pH 6.0, 10 mM sodium phosphate buffer, 161 μM",1.6 S
same,"sedimentation coefficient (s20,w), DCDT+ analysis","[1]; pH 7.0, 10 mM sodium phosphate buffer",1.8 S
same,effect of NaCl on the sedimentation coefficient,"[1]; up to 500 mM NaCl, pH 7, 10 mM sodium phosphate buffer",no effect
same,best-fit molecular weight by sedimentation equilibrium,"[2]; pH 2.0, 10 mM sodium phosphate buffer, 189-293 μM, 20 °C","7,079 Da"
same,oligomeric molecular weight to which the sedimentation equilibrium fit converged,"[2]; pH 4.0, 6.0 and 8.0, 10 mM sodium phosphate buffer",tetrameric
"ATCYCRTGRCATRESLSGVCEISGRLYRLCCR (peptide, UniProt Q01523 63-94, looked up, disulfide 10-30, 5-20, 3-31; also: 15N or 13C,15N labelled in NMR samples) [Human defensin 5, oxidized form (HD5ox)]",Kd,AUC,< 30 µM
same,stoichiometry N,AUC,4
